ChEMBL document CHEMBL1156517, “Targeting thyroid hormone receptor-beta agonists to the liver reduces cholesterol and triglycerides and improves the therapeutic index” (Proc Natl Acad Sci U S A, 2007)
Active and inactive are the calls of the source. The rule behind the calls is not given here.

How the values were obtained:
[1] = system: Mus musculus; assay: Effect on hepatic LDLR mRNA level in diet-induced obese C57BL/6 mouse at 10 mg/kg, po after 8 hrs by RT-PCR; format: functional
In short: (§1)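 Single oral dose in male DIO mice: C57BL/6 mice, about 4 weeks old at start, fed a 60% fat (by kcal) diet for about 170 days. Hepatic LDLR mRNA read out at early time points (3 and 8 h) after dosing.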

[2] = system: Rattus norvegicus; assay: Effect on fasting blood glucose level in Sprague-Dawley rat at 50 mg/kg/day, po after 8 days by oral glucose tolerance test; format: functional
[3] = system: Rattus norvegicus; assay: Effect on food intake in Sprague-Dawley rat at 1 mg/kg/day, po after 8 days; format: functional
[4] = system: Mus musculus; assay: Decrease in cholesterol level in LDLR deficient C57BL/6 mouse at 5 mg/kg/day once daily for 7 days; format: functional, organism-based
[5] = system: Mus musculus; assay: Decrease in liver triglyceride level in po dosed diet-induced obese C57BL/6 mouse after 14 days; format: functional; parameters: scale not given: the % may be the effect or the level left
In short: (§2)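 DIO mice were male C57BL/6 fed a 60%-fat (by kcal) diet from about 4 weeks of age for about 170 days. They were grouped (n = 8) to match cholesterol and body weight. Dosing was oral, once daily for 2 weeks, in 0.5% CMC/1% Lutrol F68. At kill, blood was taken by cardiac puncture for plasma TGs. The liver was removed and weighed, and hepatic TGs were measured.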

[6] = system: Mus musculus; assay: Reduction in plasma cholesterol level in po dosed diet-induced obese C57BL/6 mouse after 2 weeks; format: functional; parameters: scale not given: the % may be the effect or the level left
In short: (§3)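 Male C57BL/6 mice, about 4 weeks old, fed a high-fat diet (60% kcal fat) for about 170 days. Assigned to groups (n = 8) matched for cholesterol and body weight. Dosed orally once daily in 0.5% CMC/1% Lutrol F68 for 2 weeks. Baseline blood taken by tail nick. At end, cardiac-puncture blood used for cholesterol, TGs, glucose and thyroid hormones; liver weighed and hepatic TGs measured.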

[7] = system: Mus musculus; assay: Decrease in cholesterol level in LDLR deficient C57BL/6 mouse at 0.5 mg/kg/day once daily for 7 days; format: functional, organism-based
[8] = (§4) Activity of CYP3A in Sprague-Dawley rat liver microsome; format: ADME; details: microsomes
[9] = system: CYP3A; assay: as §4; format: ADME; details: Sprague-Dawley, liver microsomes
[10] = system: Rattus norvegicus; assay: Effect on food intake in Sprague-Dawley rat at 50 mg/kg/day, po after 8 days; format: functional
[11] = system: Mus musculus; assay: Decrease in plasma triglyceride level in diet-induced obese C57BL/6 mouse at 3 mg/kg/day, po after 14 days; format: functional; parameters: scale not given: the % may be the effect or the level left; in short: as §2
[12] = system: Mus musculus; assay: Decrease in plasma triglyceride level in po dosed diet-induced obese C57BL/6 mouse after 14 days; format: functional; parameters: scale not given: the % may be the effect or the level left; in short: as §2
[13] = system: Mus musculus; assay: Reduction in blood glucose level in po dosed diet-induced obese C57BL/6 mouse; format: functional, organism-based; in short: as §3
[14] = system: Rattus norvegicus; assay: Toxicity in Sprague-Dawley rat assessed as suppression of thyroid hormone axis measured by decrease in free 3,5,3',5'-tetraiodo-L-thyronine level at 30 mg/kg, po after 7 weeks; format: organism-based; parameters: dose 30 mg/kg, route oral; details: in vivo, 1176 h
In short: (§5)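 Male SD rats (n = 5–6 per group; baseline group n = 8) given vehicle (0.5% CMC/1% Lutrol F68) or drug orally once daily. One group per cohort weighed and killed by decapitation without anesthesia after 1, 2, 4 and 7 weeks. Trunk-blood serum assayed for total/free T3 and T4; TSH by [125I] radioimmunoassay with magnetic separation. Pituitary TSHβ mRNA also measured.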

[15] = organism: Rattus norvegicus; assay: Reduction in plasma cholesterol level in cholesterol fed Sprague-Dawley rat; format: functional
[16] = system: Mus musculus; assay: Effect on hepatic LDLR mRNA level in wild-type C57BL/6 mouse at 5 mg/kg/day once daily for 7 days; format: functional
[17] = system: Rattus norvegicus; assay: Toxicity in Sprague-Dawley rat assessed as suppression of thyroid hormone axis measured by decrease in serum TSH level at 30 mg/kg, po after 7 weeks; format: organism-based; parameters: dose 30 mg/kg, route oral; details: in vivo, 1176 h
[18] = system: Rattus norvegicus; assay: Effect on plasma fatty acid level in Sprague-Dawley rat at 50 mg/kg/day, po after 8 days; format: functional
[19] = system: Rattus norvegicus; assay: Effect on plasma fatty acid level in Sprague-Dawley rat at 10 mg/kg/day, po after 8 days; format: functional
[20] = system: Rattus norvegicus; assay: Effect on plasma fatty acid level in Sprague-Dawley rat at 1 mg/kg/day, po after 8 days; format: functional
[21] = system: Rattus norvegicus; assay: Effect on plasma insulin level in Sprague-Dawley rat at 10 mg/kg/day, po after 8 days; format: functional
[22] = system: Mus musculus; assay: Decrease in cholesterol level in wild-type C57BL/6 mouse at 5 mg/kg/day once daily for 7 days; format: functional, organism-based
[23] = system: Rattus norvegicus; assay: Effect on fasting blood glucose level in Sprague-Dawley rat at 1 mg/kg/day, po after 8 days by oral glucose tolerance test; format: functional
[24] = molecular target: Thyroid hormone receptor alpha (Homo sapiens, UniProt P10827); assay: Displacement of [125I]T3 from recombinant thyroid hormone receptor alpha expressed in sf9 cells by scintillation proximity assay
[25] = system: Rattus norvegicus; assay: Effect on body weight in Sprague-Dawley rat at 1 mg/kg/day, po after 8 days; format: functional
[26] = Inhibition of CYP3A in Sprague-Dawley rat liver microsome at 10 uM; format: ADME; details: microsomes
[27] = Volume of distribution in Sprague-Dawley rat at 3 mg/kg, iv; format: ADME, organism-based; parameters: dose 3 mg/kg, route intravenous; details: in vivo
[28] = system: Rattus norvegicus; assay: Effect on body weight in Sprague-Dawley rat at 10 mg/kg/day, po after 8 days; format: functional
[29] = system: Rattus norvegicus; assay: Effect on plasma insulin level in Sprague-Dawley rat at 1 mg/kg/day, po after 8 days; format: functional
[30] = system: Mus musculus; assay: Decrease in liver weight in po dosed diet-induced obese C57BL/6 mouse after 14 days; format: functional; parameters: scale not given: the % may be the effect or the level left; in short: as §2
[31] = system: Mus musculus; assay: Effect on hepatic LDLR mRNA level in diet-induced obese C57BL/6 mouse at 10 mg/kg, po after 3 hrs by RT-PCR; format: functional; in short: as §1
[32] = molecular target: Thyroid hormone receptor beta (Homo sapiens, UniProt P10828); assay: Displacement of [125I]T3 from recombinant thyroid hormone receptor beta expressed in sf9 cells by scintillation proximity assay
[33] = system: Rattus norvegicus; assay: Increase in hepatic LDLR mRNA level in thyroidectomized Sprague-Dawley rat at 5 mg/kg after 24 hrs by RT-PCR relative to control; format: functional
In short: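 Male thyroidectomized SD rats given 5 mg/kg, with a parallel T₃ arm at 0.5 mg/kg. Hepatic LDLR mRNA quantified by quantitative real-time PCR.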

[34] = system: Rattus norvegicus; assay: Effect on malic enzyme mRNA expression in po dosed Sprague-Dawley rat liver; format: functional, organism-based; details: TDE = time-dependent effect
In short: (§6)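 Killed 3, 8 and 24 h post-dose under 2.5% isoflurane. Pituitary and thyroid snap-frozen; liver, heart, soleus, spleen and kidney freeze-clamped. mRNA by quantitative real-time PCR, expressed as fold-change vs vehicle.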

[35] = system: Rattus norvegicus; assay: Effect on type 1 iodothyronine deiodinase mRNA expression in po dosed Sprague-Dawley rat liver; format: functional, organism-based; details: TDE = time-dependent effect; in short: as §6
[36] = system: Hepatocyte; assay: Cmax per10'6 cells in Sprague-Dawley rat hepatocytes at 10 uM; format: ADME, Liver; parameters: dose 10 uM
In short: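 Freshly isolated rat hepatocytes were incubated with compound. Intracellular levels of the active phosphonate were followed over time and expressed per 10⁶ cells, giving Cmax and tmax.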

[37] = system: Mus musculus; assay: Decrease in cholesterol level in wild-type C57BL/6 mouse at 0.5 mg/kg/day once daily for 7 days; format: functional, organism-based
[38] = Clearance in Sprague-Dawley rat at 3 mg/kg, iv; format: ADME, organism-based; parameters: dose 3 mg/kg, route intravenous; details: in vivo
In short: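 Male SD rats received a single i.v. dose. Clearance and other PK parameters came from plasma concentration–time profiles of both the prodrug and the active phosphonate, values reported as mean ± SEM.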

[39] = system: Rattus norvegicus; assay: Effect on LDLR mRNA expression in po dosed Sprague-Dawley rat liver; format: functional, organism-based; details: TDE = time-dependent effect
[40] = system: Rattus norvegicus; assay: Effect on SREBP-1c mRNA expression in po dosed Sprague-Dawley rat liver; format: functional, organism-based; details: TDE = time-dependent effect
[41] = system: Rattus norvegicus; assay: Effect on food intake in Sprague-Dawley rat at 10 mg/kg/day, po after 8 days; format: functional
[42] = system: Rattus norvegicus; assay: Toxicity in Sprague-Dawley rat assessed as suppression of thyroid hormone axis measured by decrease in TSH-beta mRNA level at 30 mg/kg, po after 7 weeks; format: organism-based; parameters: dose 30 mg/kg, route oral; details: in vivo, 1176 h; in short: as §5
[43] = system: Rattus norvegicus; assay: Toxicity in Sprague-Dawley rat assessed as suppression of thyroid hormone axis measured by decrease in total 3,5,3',5'-tetraiodo-L-thyronine level at 30 mg/kg, po after 7 weeks; format: organism-based; parameters: dose 30 mg/kg, route oral; details: in vivo, 1176 h
[44] = system: Mus musculus; assay: Decrease in body weight in diet-induced obese C57BL/6 mouse at 30 mg/kg/day, po; format: functional; parameters: scale not given: the % may be the effect or the level left
[45] = system: Mus musculus; assay: Effect on hepatic LDLR mRNA level in LDLR deficient C57BL/6 mouse at 5 mg/kg/day once daily for 7 days; format: functional
[46] = system: Mus musculus; assay: Decrease in liver triglyceride level in diet-induced obese C57BL/6 mouse at 3 mg/kg/day, po after 14 days; format: functional; parameters: scale not given: the % may be the effect or the level left; in short: as §2
[47] = system: Rattus norvegicus; assay: Effect on fasting blood glucose level in Sprague-Dawley rat at 10 mg/kg/day, po after 8 days by oral glucose tolerance test; format: functional
[48] = system: Mus musculus; assay: Reduction in plasma cholesterol level in diet-induced obese C57BL/6 mouse at 3 mg/kg/day, po; format: functional; parameters: scale not given: the % may be the effect or the level left; in short: as §3
[49] = system: Rattus norvegicus; assay: Effect on plasma insulin level in Sprague-Dawley rat at 50 mg/kg/day, po after 8 days; format: functional
[50] = system: Rattus norvegicus; assay: Effect on body weight in Sprague-Dawley rat at 50 mg/kg/day, po after 8 days; format: functional

Chain of Thyroid hormone receptor alpha (P10827 whole entry): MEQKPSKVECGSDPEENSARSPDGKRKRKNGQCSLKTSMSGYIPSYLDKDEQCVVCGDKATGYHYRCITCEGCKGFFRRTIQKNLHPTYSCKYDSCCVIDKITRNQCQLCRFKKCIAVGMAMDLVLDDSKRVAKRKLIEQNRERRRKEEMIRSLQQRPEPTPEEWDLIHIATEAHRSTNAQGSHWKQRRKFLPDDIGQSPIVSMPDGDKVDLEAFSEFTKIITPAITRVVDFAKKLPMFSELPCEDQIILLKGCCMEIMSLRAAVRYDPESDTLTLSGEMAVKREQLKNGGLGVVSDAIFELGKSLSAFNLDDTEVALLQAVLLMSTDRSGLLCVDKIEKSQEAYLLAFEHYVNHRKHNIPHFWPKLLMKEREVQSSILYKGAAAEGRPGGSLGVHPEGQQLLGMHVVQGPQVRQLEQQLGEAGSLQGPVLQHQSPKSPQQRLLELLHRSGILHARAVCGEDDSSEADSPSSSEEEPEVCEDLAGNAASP
Chain of Thyroid hormone receptor beta (P10828 whole entry): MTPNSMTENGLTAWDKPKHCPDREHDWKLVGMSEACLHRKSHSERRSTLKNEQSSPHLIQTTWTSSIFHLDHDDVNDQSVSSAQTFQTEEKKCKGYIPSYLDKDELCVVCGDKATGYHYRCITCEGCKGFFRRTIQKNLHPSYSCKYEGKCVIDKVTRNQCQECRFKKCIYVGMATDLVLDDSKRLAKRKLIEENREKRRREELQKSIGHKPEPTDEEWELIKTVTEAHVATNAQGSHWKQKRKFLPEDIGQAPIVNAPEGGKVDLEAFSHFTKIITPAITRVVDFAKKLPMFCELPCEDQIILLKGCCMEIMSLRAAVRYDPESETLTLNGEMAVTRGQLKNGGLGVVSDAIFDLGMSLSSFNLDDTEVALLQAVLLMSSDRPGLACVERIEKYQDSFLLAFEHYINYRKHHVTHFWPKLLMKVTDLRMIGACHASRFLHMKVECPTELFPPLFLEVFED

Vmax [8]: 2.74 nmol/min/mg
Km [9]: 18.8 µM
Ki [24]: 12.5 µM
Activity [26]: Not Active
Vd [27]: 14.8 L/kg
Ki [32]: 14.6 µM
Activity [34]: tde
Activity [35]: tde
Cmax [36]: 1.03 nmol
clearance [38]: 193 mL/min/kg
SMILES: Cc1cc(OCP2(=O)OCC[C@@H](c3cccc(Cl)c3)O2)cc(C)c1Cc1ccc(O)c(C(C)C)c1 (stereo not given in full) [MB07811]
fold change (FC) [1]: 2.01
Activity [2]: -0.5 mg/dL
Activity [3]: 15.1%
Activity [4]: inactive
Activity [5]: 42%
Activity [6]: 61%
Activity [7]: inactive
Activity [10]: 15.6%
Activity [11]: 38%
Activity [12]: 40%
Activity [13]: Active
Activity [14]: Active
ED50 [15]: 0.4 mg/kg
Activity [16]: -31.8%
Activity [17]: Active
Activity [18]: 0.524 mM
Activity [19]: 0.541 mM
Activity [20]: 0.454 mM
Activity [21]: 0.342 ng/mL
Activity [22]: Active
Activity [23]: 9 mg/dL
Activity [25]: 42.8 g
Activity [28]: 37.9 g
Activity [29]: 0.424 ng/mL
Activity [30]: 42%
fold change (FC) [31]: 1.23
fold change (FC) [33]: 21.063
Activity [37]: Active
Activity [39]: tde
Activity [40]: tde
Activity [41]: 14.6%
Activity [42]: Active
Activity [43]: Active
Activity [44]: 3%
Activity [45]: -10.8%
Activity [46]: 69%
Activity [47]: 11.8 mg/dL
Activity [48]: 51%
Activity [49]: 0.402 ng/mL
Activity [50]: 49.3 g
